From ChEMBL document CHEMBL1139243, “Synthesis and biological evaluation of a 2-aryl polyhydroxylated pyrrolidine alkaloid-based library” (Bioorg Med Chem, 2008)

Tests used:
[1] = Inhibition of Bacillus stearothermophilus alpha-glucosidase; set-up: species or system Geobacillus stearothermophilus
How it was run: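 Bacillus stearothermophilus α-glucosidase at 0.25–1 units per mL in 100 mM sodium phosphate, pH 6.8, room temperature. Substrate is p-nitrophenyl glycopyranoside at twice Km, with Km 1.5 mM from a Michaelis–Menten fit. Initial hydrolysis rates read at 405 nm. Compounds screened first at a single high concentration; active ones retested at lower concentrations for IC50.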

[2] = Inhibition of yeast alpha-glucosidase; set-up: species or system Saccharomyces cerevisiae
How it was run: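 Yeast α-glucosidase at 0.25–1 units per mL in 100 mM sodium phosphate, pH 6.8, room temperature. p-Nitrophenyl glycopyranoside substrate at twice Km, with Km 0.19 mM from a Michaelis–Menten fit. Initial velocities monitored at 405 nm. Compounds screened first at a single concentration; actives titrated lower to get IC50.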

[3] = Inhibition of Helix pomatia beta-mannosidase
How it was run: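 β-Mannosidase at 0.25–1 units per mL in 100 mM sodium citrate, pH 6.4, room temperature. p-Nitrophenyl glycopyranoside substrate at twice its Michaelis–Menten Km. Initial velocities read at 405 nm. Compounds screened first at a single concentration; those active titrated lower for IC50.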

[4] = Inhibition of almond beta-glucosidase; set-up: species or system Prunus dulcis
How it was run: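 β-Glucosidase at 0.25–1 units per mL in 100 mM sodium phosphate buffer, pH 6.8, room temperature. p-Nitrophenyl glycopyranoside substrate at twice its Michaelis–Menten Km. Initial hydrolysis rates read spectrophotometrically at 405 nm. Compounds screened first at one concentration; actives retested at lower levels for IC50.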

[5] = Inhibition of yeast alpha-glucosidase by Lineweaver-Burke double reciprocal plot; set-up: species or system Saccharomyces cerevisiae

Row | Structure (SMILES) | IC50 [1] [µM] | IC50 [2] [µM] | IC50 [3] [µM] | IC50 [4] [µM] | Ki [5] [µM]
1 | CCCCN1[C@H](CO)[C@@H](O)[C@H](O)[C@H]1c1ccc(OC)c(O)c1 | > 200 | > 200 | > 200 | > 200 | –
2 | COc1ccc([C@@H]2[C@@H](O)[C@H](O)[C@@H](CO)N2C)cc1O | > 200 | 28 | 184 | > 200 | –
3 | COc1ccc([C@@H]2[C@@H](O)[C@H](O)[C@@H](CO)N2C)cc1OC | 24 | 72 | > 200 | > 200 | –
4 | COc1ccc(OC)c([C@H]2N[C@H](CO)[C@@H](O)[C@@H]2O)c1 | 4 | 2.6 | > 200 | 169 | –
5 | COc1ccc([C@H]2[C@H](O)[C@@H](O)[C@H](CO)N2C)cc1 | > 200 | > 200 | > 200 | > 200 | –
6 | COc1ccc([C@@H]2[C@@H](O)[C@H](O)[C@@H](CO)N2C)c(OC)c1 | > 200 | > 200 | 86 | > 200 | –
7 | COc1ccc(OC)c([C@@H]2[C@@H](O)[C@H](O)[C@@H](CO)N2C)c1 | > 200 | > 200 | > 200 | > 200 | –
8 | COc1ccc([C@@H]2[C@@H](O)[C@H](O)[C@@H](CO)N2C)cc1 | 9.2 | 38 | 61 | > 200 | –
9 | COc1ccc([C@H]2N[C@H](CO)[C@@H](O)[C@@H]2O)c(OC)c1 | 8.4 | 7.8 | 172 | 96 | –

Other lines, results leading:

Row | IC50 [1] [µM] | IC50 [2] [µM] | IC50 [3] [µM] | IC50 [4] [µM] | Ki [5] [µM] | Structure (SMILES)
10 | 10 | 24 | > 200 | > 200 | – | OC[C@H]1N[C@H](c2ccc(O)cc2)[C@@H](O)[C@@H]1O [RADICAMINE B]
11 | 8.8 | 0.5 | 21 | 122 | – | COc1ccc([C@H]2N[C@H](CO)[C@@H](O)[C@@H]2O)cc1
12 | > 200 | > 200 | 113 | > 200 | – | COc1ccc([C@@H]2N[C@@H](CO)[C@H](O)[C@H]2O)cc1O [L-RADICAMINE A]
13 | 1.8 | 1.1 | 52 | 34 | 0.7 | COc1ccc([C@H]2N[C@H](CO)[C@@H](O)[C@@H]2O)cc1OC
14 | 36 | 10 | 93 | 197 | – | OC[C@H]1N[C@H](c2ccccc2)[C@@H](O)[C@@H]1O
15 | 31 | 2.4 | – | – | – | COc1cccc([C@H]2N[C@H](CO)[C@@H](O)[C@@H]2O)c1
16 | > 200 | 6 | > 200 | > 200 | – | COc1ccc([C@@H]2N[C@@H](CO)[C@H](O)[C@H]2O)cc1OC
17 | 12 | 4.2 | 66 | > 200 | – | COc1ccc([C@H]2N[C@H](CO)[C@@H](O)[C@@H]2O)cc1O [RADICAMINE A]
18 | > 200 | 21 | > 200 | > 200 | – | COc1ccc([C@@H]2N[C@@H](CO)[C@H](O)[C@H]2O)cc1
